In PMC6679720 (Pharmacological research, 2019):
Like-named read-outs stand apart in the source and are kept apart here.

Columns and labels:
[1] = cited from earlier work
[2] = Plasma Oxt; assay type: in vivo, mice; settings: for half-life: male, mouse; for time of return of plasma Oxt concentration to baseline / half-life / AUCG / AUCI / Cmax: plasma; for AUCG / AUCI / Cmax: nasal 12 μg, ELISA, mean ± s.e.m.
How it was run: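 Male Oxt KO and wildtype C57BL/6J mice received Oxt (12 µg total) nasally (2 × 6 μl saline pipetted bilaterally on the rhinarium) or i.p. (0.1 ml saline). Blood was drawn through a jugular catheter every 30 min for 2 h and double-centrifuged (6000 rpm, 15 min, 4°C). Plasma plus an equal volume of 0.1% TFA was extracted on C18 Sep-Pak columns and assayed by Oxt ELISA. Cmax, T1/2, AUCG (pg*30 min/sample) and AUCI were calculated.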

[3] = cited from earlier work; remark: listed apart in the source
[4] = assay type: in vivo, mice; settings: for Cmax in amygdala ECF adjusted for recovery rate: adjusted for recovery rate (4.58%)
How it was run: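 Male Oxt KO and wildtype C57BL/6J mice, housed singly. The day before, mice were anaesthetised with tribromoethanol and fitted with a jugular catheter and two linear microdialysis probes (18 kDa cut-off) in amygdala and hippocampus. Oxt (12 µg total) was given nasally (2 × 6 μl saline on the rhinarium) or i.p. in 0.1 ml saline. Dialysates were taken every 30 min for 2 h, vacuum-dried without heat, stored at -80°C, and measured unextracted by RIA.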

[5] = wildtype C57BL/6J male mice, N = 8
[6] = mice and rats, nonhuman primates, humans

SMILES: CC[C@H](C)[C@@H]1NC(=O)[C@H](Cc2ccc(O)cc2)NC(=O)[C@@H](N)CSSC[C@@H](C(=O)N2CCC[C@H]2C(=O)N[C@@H](CC(C)C)C(=O)NCC(N)=O)NC(=O)[C@H](CC(N)=O)NC(=O)[C@H](CCC(N)=O)NC1=O [Oxt, oxytocin]
- share of the total Oxt that reaches the CNS ([1]; intravenous injection): 2×10^−6
- share of the total Oxt that reaches the CNS ([1]; nasal administration): 5×10^−6
- time of return of plasma Oxt concentration to baseline ([2]; Oxt KO mice, intraperitoneal injection): exceeding 120 minutes
- time of return of plasma Oxt concentration to baseline ([2]; Oxt KO mice, nasal administration): 90 to 120 min
- half-life ([2]; C57BL/6J (wildtype), inhaled or intranasal, 12 ug): 25.8 ± 6 min
- half-life ([2]; C57BL/6J, ip, 12 μg): 32 ± 9.1 min
- half-life ([2]; Oxt KO, ip, 12 μg): 34.5 ± 8.9 min
- AUCG ([2]; Oxt KO male mice, N = 7): 7920 ± 1280b pg*30 min/sample
- AUCI ([2]; Oxt KO male mice, N = 7): 6120± 1280 pg*30 min/sample
- Cmax ([2]; Oxt KO male mice, N = 7): 131 ± 29 pg/sample
- AUCG [2, 5]: 23,600 ± 4880a pg*30 min/sample
- AUCI [2, 5]: 17,300 ± 5260 pg*30 min/sample
- Cmax [2, 5]: 398± 101 pg/sample
- time for which Oxt was detected in circulation ([2]; nasal, Oxt KO mice, spiking in the first 30 minutes): 90 min
- persistence of the rise of plasma Oxt after nasal application ([3]; earlier studies): 75 to 90 min
- time of peak of plasma Oxt after nasal application ([3]; earlier studies): 15 to 30 min
- time of peak of Oxt in circulation after nasal application [3, 6]: 15 to 30 min
- time of return of Oxt in circulation to baseline after nasal application [3, 6]: 75 to 90 min
- time of rise in CSF Oxt after nasal application ([3]; ref 22, 23, 28): 15 to 30 min
- time of rise in CSF Oxt after nasal application ([3]; ref 24): 75 min
- time of rise in CSF Oxt after nasal application ([3]; ref 26): 60 min
- time of return of Oxt concentration to baseline ([4]; Oxt KO mice, amygdala, intraperitoneal injection): 60 to 90 min
- time at which Cmax of Oxt occurred ([4]; after nasal administration, current study, 30-min sampling): 30 to 60 min
- Cmax in amygdala ECF adjusted for recovery rate ([4]; intraperitoneal injection, wildtype mice, amygdala): 0.91 ± 0.27 ng/mL
- Cmax in amygdala ECF adjusted for recovery rate ([4]; nasal administration, wildtype mice, amygdala): 4.16 ± 1.00 ng/mL
- time of peak concentration in brain ECF and plasma ([4]; nasal and intraperitoneal administration, wildtype mice): 30 to 60 min
- time for which Oxt remained detectable in amygdala and hippocampus ([4]; nasal, Oxt KO mice): 90 min
